In data set [1] the test system is spatial learning and memory. Briefly: Morris water maze. Type of data set: in vivo, male Wistar rats. As to conditions: for effect on Morris water-maze performance on its own: WYS8 0.2, 1 and 10 mg/kg i.p., β-CCt 5 mg/kg i.p. In a few lines:
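Male Wistar rats, 220–250 g, n=8/group, dosed i.p. in 85% water/14% propylene glycol/1% Tween 80 (sonicated) 20 min before each daily block for 5 acquisition days. Pool 200 cm wide with 23°C water; 15×10 cm platform 2 cm below the surface. Each block had 4 trials (max 120 s, 60 s interval, pseudorandom starts). Per-rat daily means were recorded. The probe trial measured target-region time and peripheral-ring distance.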

The next data set deals with α5β3γ2 GABAA receptors (Rattus norvegicus, UniProt P18508+P19969). The data set can be described thus: Two electrode voltage clamp, modulation of EC3 GABA current in Xenopus oocytes. The format is cell-based. As to conditions: for % of control current: EC3 GABA, α5β3γ2. On the technique in general: Two-electrode voltage clamp holds a large cell at a set potential and records current.

A further data set deals with α1β3γ2 GABAA receptors (Rattus norvegicus, UniProt P18508+P62813). The description is as above. The format is cell-based.
The target in another data set is α3β3γ2 GABAA receptors (Rattus norvegicus, UniProt P18508+P20236). The data set is described as above. Type of data set: cell-based.
The next data set addresses α2β3γ2 GABAA receptors (Rattus norvegicus, UniProt P18508+P23576). The data set is described as above. Type of data set: cell-based.
Data set [2] concerns spatial learning and memory. As to conditions: ref Savić et al, 2009, cited from earlier work.
In the next data set the target is α1β3γ2 GABAA/BZ site. The following applies: recombinant human receptors; ref Yin et al., 2010; cited from earlier work.
The subject of a further data set is α1 GABAA receptors. As to conditions: after 7 days of treatment, ref Wu et al., 1995, cited from earlier work.
The nature of data set [3]: Quantification in rat brain tissue. Type of data set: in vivo, Wistar rats. The following applies: Wistar, intraperitoneal, 10 mg/kg, total brain concentration, highest behaviorally tested dose.
The next data set concerns the target α3β3γ2 GABAA/BZ site. As to conditions: α3 GABAA receptors; ref Yin et al., 2010; cited from earlier work.
In another data set the target is α2β3γ2 GABAA/BZ site. As to conditions: α2 GABAA receptors; ref Yin et al., 2010; cited from earlier work.
The target in the next data set is α5β3γ2 GABAA/BZ site. As to conditions: α5 GABAA receptors; ref Yin et al., 2010; cited from earlier work.
Setting [4] is: WYS8 0.2 and 10 mg/kg + DZP 2 mg/kg i.p.

The values below come from article PMC3448846 (European neuropsychopharmacology : the journal of the …, 2012).

Each structure is given as a SMILES string. Where two headings read alike, the source gives them in different places.

Sequence of α1β3γ2 GABAA receptors (P62813 28-455): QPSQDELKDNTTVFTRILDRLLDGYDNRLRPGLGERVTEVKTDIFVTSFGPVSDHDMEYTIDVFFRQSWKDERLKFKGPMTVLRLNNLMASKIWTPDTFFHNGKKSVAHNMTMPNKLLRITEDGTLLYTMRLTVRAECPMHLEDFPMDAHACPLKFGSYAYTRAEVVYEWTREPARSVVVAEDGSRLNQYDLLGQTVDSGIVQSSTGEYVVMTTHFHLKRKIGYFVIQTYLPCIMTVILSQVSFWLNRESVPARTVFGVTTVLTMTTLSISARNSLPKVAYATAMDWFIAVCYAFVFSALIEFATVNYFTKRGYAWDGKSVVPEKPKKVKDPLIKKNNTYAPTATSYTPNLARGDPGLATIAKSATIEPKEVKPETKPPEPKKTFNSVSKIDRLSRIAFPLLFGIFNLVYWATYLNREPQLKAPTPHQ
Sequence of α1β3γ2 GABAA receptors (P63079 26-473 partner): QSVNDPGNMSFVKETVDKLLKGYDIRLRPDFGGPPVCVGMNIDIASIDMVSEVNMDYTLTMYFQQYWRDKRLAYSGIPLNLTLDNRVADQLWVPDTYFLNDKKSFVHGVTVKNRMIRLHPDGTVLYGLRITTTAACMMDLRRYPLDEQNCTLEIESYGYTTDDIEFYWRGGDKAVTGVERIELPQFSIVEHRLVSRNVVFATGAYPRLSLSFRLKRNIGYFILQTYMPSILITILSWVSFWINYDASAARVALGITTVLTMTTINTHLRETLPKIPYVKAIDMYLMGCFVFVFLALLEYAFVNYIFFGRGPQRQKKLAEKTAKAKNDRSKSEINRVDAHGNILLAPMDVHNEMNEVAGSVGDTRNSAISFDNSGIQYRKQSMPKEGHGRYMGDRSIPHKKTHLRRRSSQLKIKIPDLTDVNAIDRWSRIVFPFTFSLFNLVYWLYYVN
Sequence of α1β3γ2 GABAA receptors (P18508 39-466): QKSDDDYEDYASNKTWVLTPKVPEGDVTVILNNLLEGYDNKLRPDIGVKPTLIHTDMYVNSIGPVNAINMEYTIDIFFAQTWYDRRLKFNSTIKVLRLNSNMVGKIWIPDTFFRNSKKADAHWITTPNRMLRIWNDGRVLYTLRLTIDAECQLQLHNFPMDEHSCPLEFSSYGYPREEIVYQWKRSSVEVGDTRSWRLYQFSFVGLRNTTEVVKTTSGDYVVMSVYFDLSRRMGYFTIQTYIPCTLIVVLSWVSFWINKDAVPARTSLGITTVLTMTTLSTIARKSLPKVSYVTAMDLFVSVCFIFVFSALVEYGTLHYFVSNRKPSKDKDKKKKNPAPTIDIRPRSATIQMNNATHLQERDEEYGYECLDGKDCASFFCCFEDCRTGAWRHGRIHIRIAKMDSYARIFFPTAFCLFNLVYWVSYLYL
Sequence of α3β3γ2 GABAA receptors (P20236 29-493): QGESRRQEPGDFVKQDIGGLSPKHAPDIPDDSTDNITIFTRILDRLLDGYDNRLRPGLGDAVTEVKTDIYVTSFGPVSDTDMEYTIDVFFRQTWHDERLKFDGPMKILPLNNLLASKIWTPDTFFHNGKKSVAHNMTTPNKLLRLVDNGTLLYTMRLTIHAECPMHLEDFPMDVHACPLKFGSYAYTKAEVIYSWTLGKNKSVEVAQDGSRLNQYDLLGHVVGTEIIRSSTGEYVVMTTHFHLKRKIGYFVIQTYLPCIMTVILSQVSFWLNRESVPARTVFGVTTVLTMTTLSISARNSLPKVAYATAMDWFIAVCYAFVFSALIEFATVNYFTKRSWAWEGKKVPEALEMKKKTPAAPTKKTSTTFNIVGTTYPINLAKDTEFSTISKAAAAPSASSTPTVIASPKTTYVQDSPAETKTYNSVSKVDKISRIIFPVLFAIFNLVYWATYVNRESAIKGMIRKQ
Sequence of α3β3γ2 GABAA receptors (P63079 26-473 partner): as the sequence (P63079 26-473 partner) above
Sequence of α3β3γ2 GABAA receptors (P18508 39-466): as the sequence (P18508 39-466) above
Sequence of α5β3γ2 GABAA receptors (P19969 32-464 limits assumed): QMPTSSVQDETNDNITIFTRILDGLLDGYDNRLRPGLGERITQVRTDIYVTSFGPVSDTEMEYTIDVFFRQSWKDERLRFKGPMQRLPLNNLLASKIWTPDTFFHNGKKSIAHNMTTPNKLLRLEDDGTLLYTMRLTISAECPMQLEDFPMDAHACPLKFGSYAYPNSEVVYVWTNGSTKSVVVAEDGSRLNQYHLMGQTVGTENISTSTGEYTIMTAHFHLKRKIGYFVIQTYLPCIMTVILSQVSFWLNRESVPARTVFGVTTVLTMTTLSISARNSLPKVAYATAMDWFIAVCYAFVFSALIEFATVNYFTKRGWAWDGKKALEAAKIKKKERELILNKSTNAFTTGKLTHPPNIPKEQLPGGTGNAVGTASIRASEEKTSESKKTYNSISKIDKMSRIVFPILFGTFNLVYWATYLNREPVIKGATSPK
Sequence of α5β3γ2 GABAA receptors (P63079 26-473 partner): as the sequence (P63079 26-473 partner) above
Sequence of α5β3γ2 GABAA receptors (P18508 39-466): as the sequence (P18508 39-466) above
Sequence of α2β3γ2 GABAA receptors (P23576 29-451): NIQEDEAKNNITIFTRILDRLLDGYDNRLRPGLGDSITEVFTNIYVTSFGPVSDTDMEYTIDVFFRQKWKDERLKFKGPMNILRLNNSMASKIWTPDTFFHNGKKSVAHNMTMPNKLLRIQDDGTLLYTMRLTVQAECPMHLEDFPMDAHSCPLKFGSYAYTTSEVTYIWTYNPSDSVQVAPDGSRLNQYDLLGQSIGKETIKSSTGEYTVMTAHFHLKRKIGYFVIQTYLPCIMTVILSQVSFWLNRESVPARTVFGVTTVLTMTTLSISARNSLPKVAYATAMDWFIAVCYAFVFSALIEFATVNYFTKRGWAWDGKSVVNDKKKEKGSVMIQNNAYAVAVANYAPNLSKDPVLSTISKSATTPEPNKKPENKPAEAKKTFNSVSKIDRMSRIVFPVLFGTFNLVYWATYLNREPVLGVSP
Sequence of α2β3γ2 GABAA receptors (P63079 26-473 partner): as the sequence (P63079 26-473 partner) above
Sequence of α2β3γ2 GABAA receptors (P18508 39-466): as the sequence (P18508 39-466) above

For the molecule `CN1C(=O)CN=C(c2ccccc2)c2cc(Cl)ccc21` [DZP, diazepam, reference compound], in data set [1] (2 mg/kg i.p., vs solvent-treated controls), the “total distance travelled during acquisition” value is recorded as “significantly longer distances than solvent-treated controls during all five days”. The remaining activity at 0.01 µM at α5β3γ2 GABAA receptors (read-out: % of control current) is 160 ± 2%; on α1β3γ2 GABAA receptors (read-out: % of control current), 136 ± 3%; at α3β3γ2 GABAA receptors (read-out: % of control current), 167 ± 8%; on α2β3γ2 GABAA receptors (read-out: % of control current), 193 ± 5%.

`CC(C)(C)OC(=O)c1cc2c(cn1)[nH]c1ccccc12` [β-CCt, t-butyl-β-carboline-3-carboxylate, reference compound]: in data set [1], the “effect on Morris water-maze performance on its own” value is on record as “no substantial effect”. In addition, the “effect on spatial learning deficits induced by DZP in the water maze” value in data set [2] (acquisition) is recorded as “almost completely abolished”. Besides, the “effect on spatial memory deficits induced by DZP, probe trial” value in [2] is reported as “at least partially prevented”. Besides, at α1β3γ2 GABAA/BZ site, the “binding affinity at α1 GABAA receptors” value is recorded as “sub-nanomolar”.

Turning to `CCN(CC)CCN1C(=O)CN=C(c2ccccc2F)c2cc(Cl)ccc21` [flurazepam], the “decrease of binding of radiolabelled zolpidem” value was 23% in the data set on α1 GABAA receptors (cerebellum) and 14% in the data set on α1 GABAA receptors (hippocampus).

As a reminder, the Ki is a dissociation constant, usually derived from enzyme kinetics or from competition with a known ligand. `C#Cc1cccc2c1[nH]c1cnc(C(=O)OC(C)(C)C)cc12` [WYS8, 8-ethynyl-β-carboline-3-carboxylate-t-butyl ester]: the concentration at 20 min in [3] is less than 100 nM. Further, the Ki was 102 nM on α3β3γ2 GABAA/BZ site, 111 nM on α2β3γ2 GABAA/BZ site and 208 nM on α5β3γ2 GABAA/BZ site. Also, the “effect of addition to DZP on DZP's actions in the water maze” value in [1] (WYS8 0.2, 1 and 10 mg/kg + DZP 2 mg/kg i.p.) is “did not generally affect the BZ’s actions”. The “activity in the water maze when combined with β-CCt” value in data set [1] (WYS8 0.2, 1 and 10 mg/kg + β-CCt 5 mg/kg i.p.) was “devoid of any activity”. The “effect on Morris water-maze performance on its own” value in data set [1] is “no substantial effect”. Also, the “latency on the fourth day, combination with DZP vs DZP alone” value in data set [1] (setting [4]) was “significantly longer latencies than those treated with DZP alone”. Besides, the “total distance on the fourth day, combination with DZP vs DZP alone” value in [1] (setting [4]) was “significantly longer distances than those treated with DZP alone”. The “% of control current” value at α5β3γ2 GABAA receptors (10 nM compound) is reported as “no significant stimulation”; at α5β3γ2 GABAA receptors (100 nM compound), “non-significant changes”; at α3β3γ2 GABAA receptors (10 nM compound, EC3 GABA, α3β3γ2), “no significant stimulation”; on α2β3γ2 GABAA receptors (10 nM compound, EC3 GABA, α2β3γ2) it was “no significant stimulation”. Further, the “modulation of EC3 GABA response” value at α5β3γ2 GABAA receptors (1 μM compound, α5 GABAA receptors) is listed as “significant, though relatively small negative modulation”. Also, the potentiation on α1β3γ2 GABAA receptors (at 100 nM, α1-subtype) worked out at 40%. In addition, the remaining activity at 0.01 µM on α1β3γ2 GABAA receptors (read-out: % of control current) turned out to be 124 ± 3%. The remaining activity at 0.1 µM is 141 ± 5% at α1β3γ2 GABAA receptors (read-out: % of control current), 126 ± 7% on α3β3γ2 GABAA receptors (read-out: % of control current) and 109 ± 2% on α2β3γ2 GABAA receptors (read-out: % of control current). Besides, the “binding affinity at α1 GABAA receptors” value at α1β3γ2 GABAA/BZ site was “sub-nanomolar”.
